In BindingDB's records for doi:10.1021/jm0101702 (Abbott Laboratories, 2001):

Columns and labels:
[1] = molecular target: T1, Vascular cell adhesion protein 1 (Homo sapiens, UniProt P19320); experiment: In vitro inhibitory potency compared to IL1-beta induced VCAM-1 in human endothelial cells (ELISA assay)
T1 sequence (P19320 whole entry): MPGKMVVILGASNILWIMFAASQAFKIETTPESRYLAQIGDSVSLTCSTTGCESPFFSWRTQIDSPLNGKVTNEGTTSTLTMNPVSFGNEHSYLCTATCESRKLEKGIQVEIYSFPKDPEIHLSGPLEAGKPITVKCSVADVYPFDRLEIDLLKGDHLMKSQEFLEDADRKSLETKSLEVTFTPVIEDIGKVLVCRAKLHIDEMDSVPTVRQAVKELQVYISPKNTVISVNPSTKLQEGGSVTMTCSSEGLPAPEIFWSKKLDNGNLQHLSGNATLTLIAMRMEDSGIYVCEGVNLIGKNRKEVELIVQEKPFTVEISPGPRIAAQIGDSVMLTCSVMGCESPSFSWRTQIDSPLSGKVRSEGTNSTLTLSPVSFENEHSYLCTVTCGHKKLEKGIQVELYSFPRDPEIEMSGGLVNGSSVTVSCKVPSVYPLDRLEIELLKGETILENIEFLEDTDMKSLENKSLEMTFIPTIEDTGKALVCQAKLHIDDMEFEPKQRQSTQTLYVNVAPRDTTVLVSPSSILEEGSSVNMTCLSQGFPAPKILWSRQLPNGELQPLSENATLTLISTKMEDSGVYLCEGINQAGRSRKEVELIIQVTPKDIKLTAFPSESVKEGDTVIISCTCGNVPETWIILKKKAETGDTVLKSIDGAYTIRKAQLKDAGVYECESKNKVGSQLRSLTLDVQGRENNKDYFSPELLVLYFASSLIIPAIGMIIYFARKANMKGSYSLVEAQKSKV
Outline: (§1)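 Whole-cell ELISA on primary HUVECs plated at 5 × 10^4 cells/mL in EBM/2% FBS with growth supplements. Compound preincubated 24 h at 37 °C, then inducer added (TNFα at 5 ng/mL final, or IL-1β or PMA in its place) for 6 h at 37 °C. Mouse monoclonal anti-E-selectin, anti-ICAM-1 or anti-VCAM-1 was applied overnight at 4 °C, then HRP anti-mouse IgG. Detection with OPD, A490. Triplicate assays.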

[2] = molecular target: T1, Vascular cell adhesion protein 1; experiment: In vitro inhibitory potency compared to PMA induced VCAM-1 in human endothelial cells (ELISA assay); outline: as §1
[3] = molecular target: T1, Vascular cell adhesion protein 1; experiment: In vitro inhibitory potency compared to TNF-alpha induced VCAM-1 in human endothelial cells (ELISA assay); outline: as §1
[4] = Inhibition of VCAM-1 in human endothelial cells
[5] = molecular target: T1, Vascular cell adhesion protein 1; experiment: Inhibition of VCAM-1 in human endothelial cells; outline: as §1
[6] = molecular target: T1, Vascular cell adhesion protein 1; experiment: In vitro inhibitory potency compared to PMA induced VCAM-1 expression in human endothelial cells (ELISA assay)
Outline: (§2)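 Primary HUVECs seeded at 5 × 10^4 cells/mL in EBM/2% FBS with EGF, bovine brain extract and gentamicin. Compound added next day for 24 h at 37 °C, then inducer (IL-1β or PMA, level not stated) for 6 h at 37 °C. Whole-cell ELISA used mouse monoclonal anti-ICAM-1 or anti-VCAM-1, HRP donkey anti-mouse IgG and OPD, read at 490 nm. Run in triplicate.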

[7] = molecular target: T1, Vascular cell adhesion protein 1; experiment: In vitro inhibitory potency compared to IL1-beta induced VCAM-1 expression in human endothelial cells (ELISA assay); outline: as §2

CNC(=O)c1cc2c(Oc3ccc(COCCOCCOC)cc3)cncc2s1 [4-{4-[2-(2-Methoxy-ethoxy)-ethoxymethyl]-phenoxy}-thieno[2,3-c]pyridine-2-carboxylic acid methylamide]
IC50 [1]: 20 nM
IC50 [2]: 20 nM
IC50 [3]: 30 nM
IC50 [4]: 120 nM

Cc1ccc(Sc2cncc3sc(C(N)=O)cc23)cc1 [4-p-Tolylsulfanyl-thieno[2,3-c]pyridine-2-carboxylic acid amide]
IC50 [5]: > 1000 nM

NC(=O)c1cc2c(Oc3ccc(Br)cc3)cncc2s1 [4-(4-Bromo-phenoxy)-thieno[2,3-c]pyridine-2-carboxylic acid amide]
IC50 [1]: 7 nM
IC50 [2]: 20 nM
IC50 [3]: 8 nM
IC50 [4]: 48 nM

CNC(=O)c1cc2c(Oc3ccc(Cl)cc3)cncc2s1 [4-(4-Chloro-phenoxy)-thieno[2,3-c]pyridine-2-carboxylic acid methylamide]
IC50 [6]: 200 nM
IC50 [4]: > 1000 nM
IC50 [7]: 70 nM

NC(=O)c1cc2c(Oc3ccc(C(=O)N(C(=O)NC4CCCCC4)C4CCCCC4)cc3)cncc2s1 [4-[4-(1,3-Dicyclohexyl-ureidocarbonyl)-phenoxy]-thieno[2,3-c]pyridine-2-carboxylic acid amide]
IC50 [4]: > 1000 nM

NC(=O)c1cc2c(Oc3ccc(C(=O)N4CCOCC4)cc3)cncc2s1 [4-[4-(Morpholine-4-carbonyl)-phenoxy]-thieno[2,3-c]pyridine-2-carboxylic acid amide]
IC50 [4]: > 1000 nM

CNC(=O)c1cc2c(Oc3ccc(COCCOC)cc3)cncc2s1 [4-[4-(2-Methoxy-ethoxymethyl)-phenoxy]-thieno[2,3-c]pyridine-2-carboxylic acid methylamide]
IC50 [4]: > 1000 nM

CC(C)c1ccc(Oc2cncc3sc(C(N)=O)cc23)cc1 [4-(4-Isopropyl-phenoxy)-thieno[2,3-c]pyridine-2-carboxylic acid amide]
IC50 [4]: > 100 nM

NC(=O)c1cc2c(Oc3ccc(I)cc3)cncc2s1 [4-(4-Iodo-phenoxy)-thieno[2,3-c]pyridine-2-carboxylic acid amide]
IC50 [4]: > 10 nM
